Source: PubChem BioAssay
Shown are actives, neighbours in structure and some others; about 3% of the full set was active somewhere.
SIRT5 inh: SIRT5 desuccinylase inhibitors, primary screen, biochemical, fluorescence imaging, single point, set 5; NAD-dependent protein deacylase sirtuin-5, mitochondrial (Homo sapiens), Q9NXA8; 1.1% of 330,000 active; AID 652115, 2013; Purified SirT5, succinyl-peptide AMC, trypsin-coupled fluorescence; inhibition, % at 15 µM; in the data active means inhibition above about 15%; inconclusive means no clear call, values can overlap the other calls
Target sequence (Q9NXA8 whole entry, looked up): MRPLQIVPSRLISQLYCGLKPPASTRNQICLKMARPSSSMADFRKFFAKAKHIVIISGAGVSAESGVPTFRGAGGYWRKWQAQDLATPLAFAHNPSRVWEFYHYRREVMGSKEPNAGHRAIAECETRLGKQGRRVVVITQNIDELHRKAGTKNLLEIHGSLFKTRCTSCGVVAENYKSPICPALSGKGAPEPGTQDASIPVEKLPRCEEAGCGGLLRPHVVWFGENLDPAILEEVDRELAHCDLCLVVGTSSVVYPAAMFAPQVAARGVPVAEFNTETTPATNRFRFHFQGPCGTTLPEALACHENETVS
S100A4 MyoIIA: inhibitors of S100A4-myosin IIA peptide binding, primary screen, biochemical, fluorescence polarization, TAMRA-MyoIIA peptide. 0.14% of 360,000 active. inhibition, % at 10.7 µM;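 active means mean inhibition of at least 70% across replicates, with every replicate also reaching that level; inconclusive means mean inhibition reaches 70% but some replicates fall short; inactive means mean inhibition below 70%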
Target sequence (P26447 whole entry, looked up): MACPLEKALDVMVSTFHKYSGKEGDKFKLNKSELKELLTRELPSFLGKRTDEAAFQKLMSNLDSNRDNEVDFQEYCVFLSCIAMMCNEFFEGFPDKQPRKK
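assay system = human S100A4 monomer with TAMRA-labelled myosin IIA peptide | also added = labelled myosin peptide probe, 5 nM | incubation = 5 min between mix addition and reading | control set = DMSO and TFP controls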
rRNA inh HTS: reduced GFP signal of wild-type E. coli, primary screen, bacterial rRNA inhibitor project, GFP/RFP fluorescence, OD600, single point. GFP signal change (wild-type ribosome), % (no concentration beside the values). E. coli WT GFP vs humanized-ribosome RFP mutants, 24 h; active compounds read low; DMSO median 0, no signal -100. 1.6% of 350,000 active;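 active means significant combined selectivity score with lowered wild-type GFP, culture density cut under 30%, mutant RFP and density less affected; inactive means any of these conditions unmet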
C2C12 statin: suppressors of statin myotoxicity in C2C12 myotubes, primary screen, cell-based, single point, plate reader; C2C12 myotubes + simvastatin, ATP luminescence, 48 h; scaled: DMSO 0, geranylgeraniol control 100; rescue of ATP level, % at 7.49 µM; 0.78% of 330,000 active; AID 602340, 2012;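 active means mean ATP rescue above about 67%, or every replicate alone reaching that limit, limit read from the data, passing the limit was not always enough; inconclusive means no clear call, values can overlap the other calls; inactive means mean under the limit and some replicate under it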;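 further: myotubes were challenged with 10 µM simvastatin during compound exposure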
Cneo AK release: Cryptococcus neoformans cell lysis inducers, primary screen, AK release luminescence, single concentration | C. neoformans lysis, adenylate kinase release luminescence, 4 h; normalised: neutral wells 0, clomiphene wells 100 | lysis activity, % at 15 µM | 0.2% of 360,000 active | AID 651654, 2012;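 active means mean lysis activity across replicates of at least 80%, whatever share of replicates individually reach that level; inactive means mean lysis activity below 80%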
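Assay system: log-phase C. neoformans yeast / Quantity: yeast cell density of 5 × 10^6 cells/mL / Medium: fresh YPD growth medium / Compound: single dose / Timing: static 4 h at 37 °C with compound, 1 h detection / Measured by: adenylate kinase release luminescence / Read-out: lysis from increased AK signal / Benchmarks: Clomiphene as positive lysis control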
PGC1a acetyl inh: inhibitors of PGC1a acetylation signal, primary screen, cell-based, U2OS, AlphaScreen, inhibitor mode; AlphaScreen anti-acetyl-lysine; with virally co-expressed GCN5 acetyltransferase; inhibition, % at 15.6 µM; 0.17% of 350,000 active; AID 651687, 2012;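 active means every replicate shows inhibition of at least 40%; inconclusive means mean inhibition at least 40% but some replicate below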;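 further: 0% = neutral control wells and 100% = positive control wells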
The depositor's hits bear a star; ? = inconclusive; . = no result shown; ! = a repeat was not active.

SMILES	SIRT5 inh	S100A4 MyoIIA	rRNA inh HTS	C2C12 statin	Cneo AK release	PGC1a acetyl inh
CC(C)CC#Cc1cnc2c(c1)C(=O)N([C@@H](C)CO)C[C@@H](C)[C@H](CN(C)C(=O)c1ccc3c(c1)OCO3)O2	3.5	-0.1	3.5	78.4*	-0.3	7.6
COc1ccc(COC(=O)C2=C(C)NC(=O)NC2c2ccc(O)c(OC)c2)cc1 (stereo not drawn)	-1.6	-0.3	-21.8*	2.9	-5.1	-0.2
C[C@@H]1CN([C@@H](C)CO)C(=O)c2cc(NS(=O)(=O)c3ccc(Cl)cc3)ccc2O[C@@H]1CN(C)S(=O)(=O)c1ccccc1	.	.	0.1	-12.8	4.0	-13.8
C[C@@H]1CN([C@@H](C)CO)C(=O)c2cc(NS(=O)(=O)c3ccc(F)cc3)ccc2O[C@@H]1CN(C)C(=O)Nc1ccc(F)cc1	-1.6	1.8	-1.7	-1.2	-0.7	-9.5
C/C(=N\Nc1ccc(C(=O)O)cc1)c1ccc(Br)cc1	21.0*	-5.8	-4.7	-33.4	-1.8	-11.8
Cc1cccc(NC(=S)NC2CC3C=CC2C3)c1 (stereo not drawn)	.	-2.1	-21.0*	100.3*	19.2	21.1
C[C@@H]1CN([C@@H](C)CO)C(=O)Cc2cc(NC(=O)CCCCCC(=O)Nc3ccccc3N)ccc2O[C@@H]1CN(C)Cc1ccc(-c2ccccc2)cc1	-1.9	-1.1	-2.2	19.2	-2.9	9.8
O=C(NNc1nc2ccccc2s1)Nc1ccc(F)cc1	-9.8	1.6	-24.4	-23.8	.	.
Cc1ccc(S(=O)(=O)N(Cc2ccccc2)C(C)C)cc1	4.1	-1.3	-23.6	-3.9	-5.5	-5.0
N#CC(C(=S)Nc1ccccc1)c1nc2ccccc2[nH]1 (stereo not drawn)	1.3	-2.7	-37.5*	-2.9	0.0	-15.0
Cc1ccc([C@@H]2CC=C(C(=O)O)CN2S(=O)(=O)c2ccc(C)cc2)cc1	.	-3.5	-19.2	4.3	2.2	.
Cc1noc(C)c1S(=O)(=O)N(C)C[C@H]1OCCCC[C@@H](C)Oc2ccc(NS(=O)(=O)c3cccs3)cc2C(=O)N([C@@H](C)CO)C[C@H]1C	5.8	-8.0	-2.1	.	-4.4	-10.0
C[C@H](CO)N1C[C@H](C)[C@H](CN(C)Cc2ccncc2)Oc2cc(Br)ccc2S1(=O)=O	15.2*	-4.9	-5.8	-10.6	1.5	-20.2
Cn1c(N)c(C(=O)CSc2nnc(C3CC3)n2N)c(=O)n(C)c1=O	19.4*	-1.0	7.3	-8.2	1.1	1.8
O=C(C#Cc1ccccc1)Nc1cccc(F)c1	-1.9	-1.9	-27.6	159.2*	-3.5	.
O=C(c1cnccn1)N1CC(=O)N2[C@H](CO)[C@@H](c3ccc(/C=C/c4ccccc4)cc3)[C@@H]2C1	-0.3	7.2	4.1	.	.	-5.1
CC(c1ccco1)N(C(=O)Nc1ccc(Cl)cc1)c1ccccn1 (stereo not drawn)	.	.	.	123.7*	-2.7	-1.7
Cc1noc(C)c1S(=O)(=O)Nc1ccc2c(c1)C(=O)N([C@H](C)CO)C[C@@H](C)[C@H](CN(C)C(=O)c1ccccc1)OCCCC[C@@H](C)O2	4.5	2.1	-5.5	.	-14.9	-8.9
c1ccc(C2=Nc3ccccc3OC2)cc1	.	.	.	88.7*	-0.2	-1.4
Cc1ccc2c(c1)N(CC(=O)Nc1nccs1)C(=O)CO2	-0.8	20.0	5.5	4.0	.	.
CC(C(=O)NCc1ccc(Cl)cc1)n1cccc1C(=O)c1ccccc1 (stereo not drawn)	-2.9	1.2	-41.9	24.7	1.4	1.5
Nc1c(/C=C2/C=CC(=O)C(O)=C2)c(=O)nc2sc(CC(=O)N3CCOCC3)nn12	34.1*	-2.9	8.9	3.7	1.8	.
COCCCNc1ncnc2c1sc1nc(-c3ccco3)c3c(c12)CC(C)(C)OC3	18.9*	-2.9	5.7	.	.	.
O=C(Cn1[nH]c(=O)c2ccccc2c1=O)OCC(=O)c1ccc(F)c(F)c1	-3.0	-12.5	6.1	-14.0	2.1	7.4
COc1ccc(S(=O)(=O)N2CCCCN3[C@@H](CO)[C@H](c4ccc(C#CC(C)C)cc4)[C@@H]3C2)cc1	15.4*	-6.7	-46.0*	-56.0	4.1	-7.5
SMILES	SIRT5 inh	S100A4 MyoIIA	rRNA inh HTS	C2C12 statin	Cneo AK release	PGC1a acetyl inh
CN1C(=O)c2cc(NC(=O)c3cc(F)cc(F)c3)ccc2OC[C@@H]2O[C@@H](CC(=O)O)CC[C@@H]21	-4.7	13.4	-2.1	-6.9	-1.4	5.1
COc1cccc(S(=O)(=O)N2C[C@@H](O)COC[C@H]3O[C@H](CC(=O)Nc4ccccc4)CC[C@@H]32)c1	10.4	-11.9	-4.5	-14.4	111.7*	-2.8
COc1ccc(C(=O)c2cc([N+](=O)[O-])ccc2N2CCOCC2)cc1	3.1	-3.0	-19.1*	.	.	.
CC(C)NC(=O)Nc1ccc2c(c1)CC(=O)N([C@H](C)CO)C[C@H](C)[C@H](CN(C)C(=O)NC1CCCCC1)O2	0.9	8.8	3.2	-4.9	-2.8	1.7
CCNC(=O)Nc1ccc2c(c1)C(=O)N(C)[C@H]1CC[C@H](CC(=O)Nc3ccccc3)O[C@@H]1CO2	-1.4	11.5	0.9	11.7	-3.4	-1.7
COc1ccc(NS(=O)(=O)c2ccc(NC(=O)c3ccccc3Br)cc2)nn1	-3.1	4.0	-25.5*	13.0	0.4	1.9
CCCNC(=O)C[C@H]1CC[C@H]2[C@@H](COc3ccc(NC(=O)c4ccno4)cc3C(=O)N2C)O1	-1.5	-4.5	3.7	-4.7	-1.5	2.7
O/N=C/c1ccccc1Oc1ccccc1	.	.	.	85.9*	-3.2	2.0
O=C(CCCc1nc(-c2ccccc2)no1)Nc1cccnc1	.	.	.	86.4*	2.3	29.2
